# Biological target: T1, EDC3 (Homo sapiens, UniProt Q96F86)
# T1 sequence (Q96F86 1-508): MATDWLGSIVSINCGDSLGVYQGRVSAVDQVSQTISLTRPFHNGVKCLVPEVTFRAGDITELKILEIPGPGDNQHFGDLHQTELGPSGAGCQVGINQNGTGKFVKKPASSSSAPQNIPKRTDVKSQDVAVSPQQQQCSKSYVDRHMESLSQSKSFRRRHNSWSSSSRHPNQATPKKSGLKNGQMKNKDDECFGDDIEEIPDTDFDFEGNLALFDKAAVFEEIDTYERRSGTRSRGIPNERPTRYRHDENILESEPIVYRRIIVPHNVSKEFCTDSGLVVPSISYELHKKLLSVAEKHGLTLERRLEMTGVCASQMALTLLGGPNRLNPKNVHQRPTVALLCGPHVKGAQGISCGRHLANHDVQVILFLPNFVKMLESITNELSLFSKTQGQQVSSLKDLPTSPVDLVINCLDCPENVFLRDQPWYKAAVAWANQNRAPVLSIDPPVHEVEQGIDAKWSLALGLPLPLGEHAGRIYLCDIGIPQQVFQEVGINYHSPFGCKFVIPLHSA
# Assay: competitive gel-based ABPP in situ
# Assay type: cell-based
# Summary of the method: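 Recombinant EDC3-expressing HEK293T cells pretreated with test compound (0.1–100 µM, 2 h); lysed, and soluble proteomes labelled with HHS-465 Tyr/Lys-reactive sulfonyl-triazole probe (100 µM, 1 h, RT). CuAAC to rhodamine-azide, SDS-PAGE and in-gel fluorescence scanning. IC50 estimated from dose-dependent loss of EDC3 probe labelling; mean ± SEM, n = 3 biologically independent replicates.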
smiles,measurement,value
COc1ccc(S(=O)(=O)n2cc(CS(C)(=O)=O)nn2)cc1 [AHL-030],IC50,~6 µM

# From publication PMC10392812 (Journal of the American Chemical Society, 2023)
